From ChEMBL document CHEMBL3745667, “Identification of Noncompetitive Inhibitors of Cytosolic 5'-Nucleotidase II Using a Fragment-Based Approach” (J Med Chem, 2015)

Columns and labels:
[1] = biological target: T1, Cytosolic purine 5'-nucleotidase (Homo sapiens, UniProt P49902); experiment: Inhibition of recombinant N-terminal truncated human cytosolic 5'-nucleotidase-2 assessed as inhibition of inosine 5'-monophosphate hydrolysis at 1 mM by rapid green malachite assay
In short: (§1)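 Purified recombinant N-terminally truncated cN-II expressed in E. coli, with IMP as substrate. Released phosphate was read by green malachite colorimetry. Inhibitor was tested at a single level, 0.2 mM or 1 mM. Compounds that are not water-soluble were added in DMSO, not exceeding 2% final.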

[2] = biological target: T1, Cytosolic purine 5'-nucleotidase; experiment: Inhibition of recombinant N-terminal truncated human cytosolic 5'-nucleotidase-2 assessed as inhibition of inosine 5'-monophosphate hydrolysis at 0.2 mM by rapid green malachite assay; in short: as §1
RL [3] = experiment: Antiproliferative activity against human RL cells after 72 hrs by MTT assay; type: functional, cell-based
In short: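 MTT assay on RL human follicular lymphoma cells treated with a range of compound concentrations for 72 h. IC50 calculated with CompuSyn and given as the mean ± SEM of at least three independent experiments.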

RL [4] = experiment: Antiproliferative activity against human RL cells after 72 hrs by MTT assay in presence of fludarabine; type: functional, cell-based
RL [5] = experiment: Antiproliferative activity against human RL cells after 72 hrs by MTT assay in presence of cladribine; type: functional, cell-based
RL [6] = experiment: Antiproliferative activity against human RL cells after 72 hrs by MTT assay in presence of clofarabine; type: functional, cell-based
[7] = biological target: T1, Cytosolic purine 5'-nucleotidase; experiment: Inhibition of recombinant N-terminal truncated human cytosolic 5'-nucleotidase-2 assessed as inhibition of inosine 5'-monophosphate hydrolysis by steady state kinetics with HPLC quantification

T1 sequence (P49902 whole entry, the tested form may be a part): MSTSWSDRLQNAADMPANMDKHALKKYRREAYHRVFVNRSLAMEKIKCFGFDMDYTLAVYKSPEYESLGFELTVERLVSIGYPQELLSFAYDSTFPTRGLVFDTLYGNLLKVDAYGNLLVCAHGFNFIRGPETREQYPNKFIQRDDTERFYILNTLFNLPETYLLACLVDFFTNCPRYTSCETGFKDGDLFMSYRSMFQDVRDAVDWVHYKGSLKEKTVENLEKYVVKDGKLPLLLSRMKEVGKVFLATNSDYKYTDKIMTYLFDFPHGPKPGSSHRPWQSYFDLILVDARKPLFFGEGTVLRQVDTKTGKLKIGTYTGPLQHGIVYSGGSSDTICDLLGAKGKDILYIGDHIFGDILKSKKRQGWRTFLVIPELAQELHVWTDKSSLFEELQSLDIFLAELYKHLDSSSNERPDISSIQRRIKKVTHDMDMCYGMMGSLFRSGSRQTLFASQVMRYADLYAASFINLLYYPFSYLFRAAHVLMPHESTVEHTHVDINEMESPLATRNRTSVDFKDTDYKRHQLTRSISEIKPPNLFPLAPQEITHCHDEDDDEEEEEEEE

SMILES | inhibition [1] [%] | further results
OC(c1ccccc1)c1ccccc1 | 2 | 
Nc1ccc(-c2ccc(N)c(O)c2)cc1O | 23 | 
Oc1ccc2ccc(O)cc2c1 | 40 | 
OCc1nc2ccccc2[nH]1 | 11 | 
c1ccc(-c2c[nH]cn2)cc1 | 36 | 
Oc1ccc(-c2ccc(O)cc2)cc1 | 8 | 
c1ccc(CNc2ncnc3[nH]cnc23)cc1 | 20 | 
O=C(Nc1ncnc2nc[nH]c12)c1ccccc1 | 28 | 
Oc1ccccc1-c1ccccc1 | 19 | 
Nc1ccccc1-c1ccccc1 | 36 | 
Nc1[nH]cnc2ncnc1-2 | 19 | 
O=C1c2ccc(S(=O)(=O)O)cc2C(=O)c2ccc(S(=O)(=O)O)cc21 |  | inhibition [2]: 20%; IC50 (RL [3]): 1040 µM; CI95 (RL [4]): 4.2; CI95 (RL [5]): 0.4; CI95 (RL [6]): 0.24; Ki [7]: 2000 µM
c1ccc(N2CCNCC2)nc1 | 0.5 | 
Nc1cccc2cnccc12 | 30 | 
Nc1nc(Cl)c2nc[nH]c2n1 | 23 | 
